The values below come from ChEMBL document CHEMBL2157989, “Synthesis and biological evaluation of antibody conjugates of phosphate prodrugs of cytotoxic DNA alkylators for the targeted treatment of cancer” (J Med Chem, 2012).

In general, solubility refers to the concentration that dissolves in the medium under given conditions. In general, pIC50 refers to the IC50 on a negative log10 scale, so that one unit is a factor of ten.

Series [1] can be described thus: Prodrug activation assessed as enzyme-mediated compound dephosphorylation in presence of human semen prostatic acid phosphatase P1649 at pH 7.4 by HPLC. Particulars: isolated protein; call rule not given here.
Series [2] can be described thus: Prodrug conversion assessed as 1 - [ S ] - ( Ch l o r ome t h y l ) - 5 - h y d r o x y - 3 - { { 5 - [ 5 - ( 3 -methyldithiopropionyl)indol-2-yl-carbonyl amino]indole-2-yl}- carbonyl}-1,2-dihydro-3H-benz[e]indole formation in presence of bovine liver alkaline phosphatase at pH 7.4. It counts as physicochemical. Conditions: cattle, isolated protein.
Series [3] can be described thus: Prodrug activation assessed as enzyme-mediated compound dephosphorylation in presence of porcine intestine mucosa alkaline phosphatase P4002 at pH 7.4 by HPLC. Conditions: pig, isolated protein.
Series [4] can be described thus: Solubility of the compound in 100% buffer at pH 7 at 1.5 mg sonicated for 45 mins followed by centrifugation for 45 mins by UV/Vis spectroscopy. It counts as physicochemical.
Series [5] is described as follows: Solubility in hexane at 1.5 mg sonicated for 45 mins followed by centrifugation for 45 mins by UV/Vis spectroscopy. It counts as physicochemical. Conditions: 0.75 h. The method in brief: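 Solid compound (~1.5 mg) in the stated solvent was sonicated 45 min, then centrifuged at 1400g for 45 min. The supernatant concentration was read by UV/vis at 340 nm, using ε = 41500 M⁻¹ cm⁻¹ for the free phenols and 34500 M⁻¹ cm⁻¹ for the phosphate prodrugs (pH 7.0 values).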

Series [6] in a line: Prodrug activation assessed as enzyme-mediated compound dephosphorylation in presence of rabbit intestine alkaline phosphatase P2256 at pH 7.4 by HPLC. Particulars: isolated protein.
A short description of series [7]: Solubility of the compound in 10% DMA and 90% buffer at pH 7 at 1.5 mg sonicated for 45 mins followed by centrifugation for 45 mins by UV/Vis spectroscopy. The class given is physicochemical. The method in brief: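 About 1.5 mg of compound is sonicated for 45 min in pH 7.0 buffer containing 10% or 20% DMA, then centrifuged at 1400g for 45 min. Supernatant concentration is read by UV/vis at 340 nm. ε at pH 7.0 is 41500 M⁻¹ cm⁻¹ for DC1–SR₂ compounds and 34500 M⁻¹ cm⁻¹ for phosphate prodrugs.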

A short description of series [8]: Prodrug conversion assessed as 1 - [ S ] - ( Ch l o r ome t h y l ) - 5 - h y d r o x y - 3 - { { 5 - [ 5 - ( 3 -methyldithiopropionyl)indol-2-yl-carbonyl amino]indole-2-yl}- carbonyl}-1,2-dihydro-3H-benz[e]indole formation in presence of porcine mucosa alkaline phosphatase at pH 7.4. It counts as physicochemical. Conditions: pig, isolated protein.
The nature of series [9]: Prodrug activation assessed as enzyme-mediated compound dephosphorylation in presence of bovine kidney alkaline phosphatase P4653 at pH 7.4 by HPLC. Particulars: cattle, isolated protein.
Series [10] can be described thus: Prodrug activation assessed as enzyme-mediated compound dephosphorylation in presence of calf intestine alkaline phosphatase P7923 at pH 7.4 by HPLC. Particulars: cattle, isolated protein.
A short description of series [11]: Cytotoxicity against human NAMALWA cells assessed as cell survival after 72 hrs in presence of bovine alkaline phosphatase by clonogenic assay. Conditions: NAMALVA. It counts as functional, cell-based. Put shortly:
(§1)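 Clonogenic assay: cells in RPMI 1640 with 10% heat-inactivated FBS were plated at 1000–5000 cells/well. Test agent (0–3 nM) was combined with alkaline phosphatase from bovine liver, and cells were exposed for 72 h. Colonies then grew for 7–10 days after plating and were stained with 0.2% crystal violet in 10% formalin/PBS. Surviving fraction is relative to untreated control wells.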

A short description of series [12]: Prodrug conversion assessed as 1 - [ S ] - ( Ch l o r ome t h y l ) - 5 - h y d r o x y - 3 - { { 5 - [ 5 - ( 3 -methyldithiopropionyl)indol-2-yl-carbonyl amino]indole-2-yl}- carbonyl}-1,2-dihydro-3H-benz[e]indole formation in presence of rabbit intestine alkaline phosphatase at pH 7.4. Conditions: in vitro. It counts as physicochemical.
Series [13] is described as follows: Prodrug activation assessed as enzyme-mediated compound dephosphorylation in presence of bovine semen prostatic acid phosphatase P3147 at pH 7.4 by HPLC. Conditions: cattle, isolated protein.
Series [14] can be described thus: Solubility in water containing 5% DMSO at 1.5 mg sonicated for 45 mins followed by centrifugation for 45 mins by UV/Vis spectroscopy. The class given is physicochemical. Conditions: 0.75 h.
Series [15] is described as follows: Prodrug activation assessed as enzyme-mediated compound dephosphorylation in presence of calf intestine mucosa alkaline phosphatase P79390 at pH 7.4 by HPLC. Conditions: cattle, isolated protein.
The test system of series [16] is Ramos. The series is described as follows: Cytotoxicity against human Ramos cells assessed as cell survival after 72 hrs in presence of bovine alkaline phosphatase by clonogenic assay. The class given is functional, cell-based. The method in brief:
as §1

A short description of series [17]: Cytotoxicity against human NAMALWA cells assessed as cell survival after 72 hrs by clonogenic assay. It counts as functional, cell-based. Conditions: NAMALVA. The method in brief:
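Cells were kept in RPMI 1640 with 10% heat-inactivated FBS at 37 °C and 6% CO₂. They were plated at 1000–5000 cells/well and exposed to 0–3 nM test agent for 72 h. Medium was then replaced and colonies grew for 7–10 days in total after plating. Colonies were fixed and stained with 0.2% crystal violet in 10% formalin/PBS, then counted. Surviving fraction = colonies in treated wells / colonies in control wells; IC₅₀ was taken from this.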

The nature of series [18]: Prodrug conversion assessed as 1-[S]-(Chloromethyl)-5-hydroxy-3-{{5-[5-(4-methyldithio-3,3- dimethyl butyryl)indol-2-yl-carbonyl amino]indole-2-yl}carbonyl}- 1,2-dihydro-3H-benz[e]indole formation in presence of bovine liver alkaline phosphatase at pH 7.4. The class given is physicochemical. Conditions: cattle, isolated protein.
A short description of series [19]: Prodrug conversion assessed as 1-[S]-(Chloromethyl)-5-hydroxy-3-{{5-[5-(4-methyldithio-3,3- dimethyl butyryl)indol-2-yl-carbonyl amino]indole-2-yl}carbonyl}- 1,2-dihydro-3H-benz[e]indole formation in presence of bovine kidney alkaline phosphatase at pH 7.4. Conditions: cattle, isolated protein. The class given is physicochemical.
Series [20] can be described thus: Prodrug conversion assessed as 1-[S]-(Chloromethyl)-5-hydroxy-3-{{5-[5-(4-methyldithio-3,3- dimethyl butyryl)indol-2-yl-carbonyl amino]indole-2-yl}carbonyl}- 1,2-dihydro-3H-benz[e]indole formation in presence of rabbit intestine alkaline phosphatase at pH 7.4. The class given is physicochemical. Conditions: in vitro.

pIC50: −log10 of the molar value. Converted amounts (≈) assume the structure as drawn.

Take `CSSCCC(=O)Nc1ccc2[nH]c(C(=O)Nc3ccc4[nH]c(C(=O)N5C[C@@H](CCl)c6c5cc(OP(=O)(O)O)c5ccccc65)cc4c3)cc2c1`: the Drug metabolism entry in series [1], in series [2], in series [3], in [6], in [8] and in series [9] was “Active” throughout. The Drug metabolism result in series [10], in series [12], in series [13] and in series [15] was “Active” each time. Also, the solubility at 0.75 h turned out to be 19 µM (≈ 14.5 µg/mL) in [4] and 4700 µM (≈ 3590 µg/mL) in [7]. The figures for the solubility result in [5] and in series [14] were “Insoluble” and “soluble”, respectively. Further, the pIC50 in series [11] is 10.52; in series [16] it was 10.10; in series [17], 8.54.
On to `CSSC(C)(C)CCC(=O)Nc1ccc2[nH]c(C(=O)Nc3ccc4[nH]c(C(=O)N5C[C@@H](CCl)c6c5cc(OP(=O)(O)O)c5ccccc65)cc4c3)cc2c1`, for which the Drug metabolism result in series [18], in [1], in series [2], in [3], in series [6] and in series [19] was “Active” in each case. Further, the Drug metabolism result in series [9], in series [10], in series [20], in series [13] and in series [15] was “Active” throughout. Also, the solubility at 0.75 h in series [4] was determined as 19 µM (≈ 15.3 µg/mL); in series [7], 4600 µM (≈ 3710 µg/mL). Moreover, the results for the solubility entry in series [5] and in series [14] were “Insoluble” and “soluble”, respectively. For the same compound, the pIC50 was 10.60 in series [11], 10.05 in series [16] and 8.55 in series [17].
